Laboratory results taken from ChEMBL document CHEMBL2074053, “Modified jatrophane diterpenes as modulators of multidrug resistance from Euphorbia dendroides L” (Bioorg Med Chem, 2003).
One block for each compound: values may come before it.

Tests used:
Format in all cases: functional, cell-based
Conditions in all cases: k562/r7, 5 µM
[1] = target: T1, ATP-dependent translocase ABCB1 (Homo sapiens, UniProt P08183); experiment: TP_TRANSPORTER: inhibition of Daunomycin efflux (Daunomycin: 10 uM, Terracinolide B: 5 uM) in K562/R7 cells
How it was run: (§1)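 Cells washed twice in ice-cold PBS and held on ice. Intracellular daunomycin read by flow cytometry. Efflux inhibition is the fluorescence shift relative to 2 µM cyclosporin A as positive control. Duplicates, at least three separate experiments.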

[2] = target: T1, ATP-dependent translocase ABCB1; experiment: TP_TRANSPORTER: inhibition of Daunomycin efflux (Daunomycin: 10 uM, Terracinolide K: 5 uM) in K562/R7 cells; how it was run: as §1
[3] = target: T1, ATP-dependent translocase ABCB1; experiment: TP_TRANSPORTER: inhibition of Daunomycin efflux (Daunomycin: 10 uM, 13alpha-OH Terracinolide G: 5 uM) in K562/R7 cells; how it was run: as §1
[4] = target: T1, ATP-dependent translocase ABCB1; experiment: TP_TRANSPORTER: inhibition of Daunomycin efflux (Daunomycin: 10 uM, Epiabeodendroidin F: 5 uM) in K562/R7 cells; how it was run: as §1
[5] = target: T1, ATP-dependent translocase ABCB1; experiment: TP_TRANSPORTER: inhibition of Daunomycin efflux (Daunomycin: 10 uM, 13alpha-OH Terracinolide B: 5 uM) in K562/R7 cells; how it was run: as §1
[6] = target: T1, ATP-dependent translocase ABCB1; experiment: TP_TRANSPORTER: inhibition of Daunomycin efflux (Daunomycin: 10 uM, Terracinolide C: 5 uM) in K562/R7 cells; how it was run: as §1
[7] = target: T1, ATP-dependent translocase ABCB1; experiment: TP_TRANSPORTER: inhibition of Daunomycin efflux (Daunomycin: 10 uM, Terracinolide L: 5 uM) in K562/R7 cells; how it was run: as §1

T1 sequence (P08183 whole entry): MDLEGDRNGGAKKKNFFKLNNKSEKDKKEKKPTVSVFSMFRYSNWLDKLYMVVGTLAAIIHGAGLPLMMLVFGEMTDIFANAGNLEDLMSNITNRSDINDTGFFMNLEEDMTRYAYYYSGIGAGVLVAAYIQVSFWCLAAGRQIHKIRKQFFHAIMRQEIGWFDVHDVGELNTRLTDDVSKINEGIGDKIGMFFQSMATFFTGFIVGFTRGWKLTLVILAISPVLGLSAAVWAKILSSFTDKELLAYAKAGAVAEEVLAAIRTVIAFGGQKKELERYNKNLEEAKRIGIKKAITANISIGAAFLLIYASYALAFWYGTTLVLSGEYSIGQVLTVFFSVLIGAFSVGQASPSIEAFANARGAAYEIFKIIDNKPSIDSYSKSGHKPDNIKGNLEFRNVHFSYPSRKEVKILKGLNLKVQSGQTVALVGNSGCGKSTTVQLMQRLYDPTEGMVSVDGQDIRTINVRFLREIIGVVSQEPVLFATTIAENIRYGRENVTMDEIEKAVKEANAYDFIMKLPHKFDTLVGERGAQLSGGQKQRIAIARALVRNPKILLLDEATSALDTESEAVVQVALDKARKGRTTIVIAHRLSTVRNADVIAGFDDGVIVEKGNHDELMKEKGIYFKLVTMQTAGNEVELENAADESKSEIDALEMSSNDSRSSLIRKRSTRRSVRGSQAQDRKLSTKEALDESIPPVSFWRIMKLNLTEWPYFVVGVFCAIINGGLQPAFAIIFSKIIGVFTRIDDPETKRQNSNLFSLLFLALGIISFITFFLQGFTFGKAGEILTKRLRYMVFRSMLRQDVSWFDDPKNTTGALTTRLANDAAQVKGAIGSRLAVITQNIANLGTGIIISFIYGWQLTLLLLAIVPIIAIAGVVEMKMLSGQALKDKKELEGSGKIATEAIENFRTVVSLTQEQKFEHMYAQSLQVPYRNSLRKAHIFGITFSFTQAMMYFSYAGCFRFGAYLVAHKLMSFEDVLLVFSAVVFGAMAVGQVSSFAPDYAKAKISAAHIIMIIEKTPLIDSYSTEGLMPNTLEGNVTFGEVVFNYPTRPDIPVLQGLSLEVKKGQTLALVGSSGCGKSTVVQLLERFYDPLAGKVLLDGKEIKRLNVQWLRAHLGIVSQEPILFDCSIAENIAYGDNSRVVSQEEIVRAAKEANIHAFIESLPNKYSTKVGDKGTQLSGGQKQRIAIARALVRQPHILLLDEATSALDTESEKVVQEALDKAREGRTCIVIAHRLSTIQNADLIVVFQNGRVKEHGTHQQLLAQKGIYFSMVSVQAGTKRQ

Activity [1]: inhibitor [+]
SMILES: CC(=O)O[C@H]1[C@@H](OC(C)=O)C(C)(C)/C=C/[C@H](C)C(=O)[C@@]2(OC(C)=O)C[C@@](C)(OC(C)=O)[C@H](OC(C)=O)[C@@H]2[C@H]2OC(=O)CC[C@@]2(OC(C)=O)[C@H]1OC(=O)C(C)C [TERRACINOLIDE B]

Activity [2]: inhibitor [+]
SMILES: CC(=O)O[C@H]1[C@@H](OC(C)=O)C(C)(C)/C=C/[C@H](C)C(=O)[C@@]2(OC(C)=O)C[C@@](C)(O)[C@H](OC(C)=O)[C@@H]2[C@H]2OC(=O)CC[C@@]2(OC(C)=O)[C@@H]1OC(=O)C(C)C [TERRACINOLIDE K]

Activity [6]: inhibitor [+]
SMILES: CC(=O)O[C@H]1[C@@H](OC(C)=O)C(C)(C)/C=C/[C@H](C)C(=O)[C@@]2(OC(C)=O)C[C@@](C)(OC(C)=O)[C@H](O)[C@@H]2[C@H]2OC(=O)CC[C@@]2(OC(C)=O)[C@@H]1OC(=O)C(C)C [TERRACINOLIDE C]

Activity [7]: is not an inhibitor [-]
SMILES: CC(=O)O[C@H]1[C@@H](OC(C)=O)C(C)(C)/C=C/[C@H](C)C(=O)[C@@]2(OC(C)=O)C[C@@](C)(O)[C@H](OC(C)=O)[C@@H]2[C@H]2OC(=O)CC[C@@]2(OC(=O)C(C)C)[C@@H]1OC(=O)C(C)C

Second part, the compound before the results:

SMILES: CC(=O)O[C@H]1[C@@H](OC(C)=O)C(C)(C)/C=C/[C@@](C)(O)C(=O)[C@@]2(O)C[C@@](C)(OC(C)=O)[C@H](OC(C)=O)[C@@H]2[C@H]2OC(=O)CC[C@@]2(OC(C)=O)[C@@H]1OC(=O)C(C)C
Activity [3]: inhibitor [+]

SMILES: C=C1[C@H](OC(=O)c2ccccc2)[C@@H](OC(C)=O)[C@@H](OC(C)=O)C(C)(C)/C=C/[C@H](C)[C@]2(O)C[C@@](C)(O)[C@H](OC(C)=O)[C@@H](C2=O)[C@H]1OC(=O)C(C)C [EPIABEODENDROIDIN F]
Activity [4]: inhibitor [+]

SMILES: CC(=O)O[C@H]1[C@@H](OC(C)=O)C(C)(C)/C=C/[C@@](C)(O)C(=O)[C@@]2(OC(C)=O)C[C@@](C)(OC(C)=O)[C@H](OC(C)=O)[C@@H]2[C@H]2OC(=O)CC[C@@]2(OC(C)=O)[C@@H]1OC(=O)C(C)C
Activity [5]: inhibitor [+]
